Two molecules from PubChem BioAssay AID588483 (Southern Research Specialized Biocontainment Screening …, 2011) can be followed below.

For assay [1], the system named is HEp-2 cell viability, luminescence (cytotoxicity counter-screen). The assay can be described thus: HEp-2 cell cytotoxicity, dose response, cytotoxicity control for RSV inhibitor project, synthesized compounds, set 14 (AID 588483). The gist of the method: (§1)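 Test system: uninfected HEp-2 human cells, no virus added. Input: 10,595 HEp-2 cells per well. Times: six-day compound exposure at 37 °C. Technique: ATP-based luminescence with CellTiter-Glo reagent. Measure: percent viability versus cell-control median, CC50 from four-parameter fit. Dosing: two-fold compound dilution series, 0.5% DMSO final. Replication: triplicate wells per compound concentration.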

Assay in assay [2]: as above
The following applies: HEp-2 cell viability, luminescence (cytotoxicity counter-screen); at 150 µM (top of the series). The gist of the method:
as §1

The structures appear in SMILES notation. “And” between values parts separate entries of the source, which are not always exact repeats. Identical values can stand only once. The source made the active and inactive calls.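 How the source made its calls: active means viability below 70% at any tested concentration, read as cytotoxicity; inactive means the rest.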

Consider `CN(C)c1ccc(Cn2c(=O)n(Cc3ccc(C(=O)NCC4COC4)cc3)c(=O)c3ccccc32)cc1`, for which the CC50 (as a rule, the concentration that lowers cell viability or growth by half) in assay [1] is 29.7 µM.

As for `O=C(O)c1ccc(Cn2c(=O)n(Cc3ccc(C(=O)NCC4COC4)cc3)c(=O)c3ccccc32)cc1`, the viability (usually a read-out of living cells in per cent, often relative to untreated cells) in assay [2] was 119% (inactive) and 107% (inactive).
